What was measured:
NIH 3T3 cells = test: Cytotoxicity against NIH 3T3 cells; type: cell-based; details: concentrations up to 1.5 mM
Summary of the method: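 Test compound applied to NIH 3T3 cells at concentrations up to 1.5 mM. Values are arithmetic means ± SD of three independent experiments.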

[1] = tested on: C. albicans susceptible strain HLY4123; test: Dose-response curves of test compounds against C. albicans with fluconazole; type: cell-based; details: for EC50: strain HLY4123, in the presence of fluconazole (0.25 μg/mL), mean ± SD of three independent experiments; for activity under the conditions of the assay: strain HLY4123, in combination with fluconazole
[2] = tested on: partially resistant clinical isolate of C. albicans CaCi-8; details: cited from earlier work; for active concentration: against CaCi-8 with fluconazole, none active below this, ref [48]–[50]

Molecule | EC50 [1] | further results
Cc1c(Cl)ccc2c1NC(=O)[C@]21N[C@H](Cc2ccccc2)[C@@H]2C(=O)N(c3ccc(F)cc3)C(=O)[C@@H]21 (racemic) [Compound 1, (±)-(3R,3′R,3a′R,6a′S)-3′-benzyl-6-chloro-5′-(4-fluorophenyl)-7-methyl-2′,3′,3a′,6a′-tetrahydro-4′H-spiro[indoline-3,1′-pyrrolo[3,4-c]pyrrole]-2,4′,6′(5′H)-trione] | 0.011 ± 0.004 µM | cytotoxicity (NIH 3T3 cells): only weak cytotoxicity
O=C1[C@H]2[C@@H](Cc3ccccc3)N[C@]3(C(=O)Nc4ccccc43)[C@H]2C(=O)N1Cc1ccccc1 (racemic) [Compound 8, (±)-(3R,3′R,3a′R,6a′S)-3′,5′-Dibenzyl-2′,3′,3a′,6a′-tetrahydro-4′H-spiro [indoline-3,1′-pyrrolo[3,4-c]pyrrole]-2,4′,6′(5′H)-trione] | ~10 µM | 
O=C1[C@H]2[C@@H](Cc3c[nH]c4ccccc34)N[C@]3(C(=O)Nc4ccccc43)[C@H]2C(=O)N1Cc1ccccc1 (racemic) [Compound 9, (±)-(3R,3′R,3a′R,6a′S)-3′-((1H-Indol-3-yl)methyl)-5′-benzyl-2′,3′,3a′,6a′-tetrahydro-4′H-spiro[indoline-3,1′-pyrrolo[3,4-c]pyrrole]-2,4′,6′(5′H)-trione] | ~10 µM | 
CC(C)(C)OC(=O)NCCCC[C@H]1N[C@]2(C(=O)Nc3ccccc32)[C@H]2C(=O)N(Cc3ccccc3)C(=O)[C@@H]12 (racemic) [Compound 10, (±)-tert-Butyl (4-((3R,3′R,3a′R,6a′S)-5′-benzyl-2,4′,6′-trioxo-3′,3a′,4′,5′, 6′,6a′-hexahydro-2′H-spiro[indoline-3,1′-pyrrolo[3,4-c]pyrrol]-3′-yl)butyl)carbamate] | > 100 µM | 
O=C1[C@H]2[C@@H](Cc3ccccc3)N[C@]3(C(=O)N(Cc4ccccc4)c4ccccc43)[C@H]2C(=O)N1Cc1ccccc1 (racemic) [Compound 11, (±)-(3R,3′R,3a′R,6a′S)-1,3′,5′-Tribenzyl-2′,3′,3a′,6a′-tetrahydro-4′H-spi ro[indoline-3,1′-pyrrolo[3,4-c]pyrrole]-2,4′,6′(5′H)-trione] | > 10 µM | 
O=C1[C@H]2[C@@H](Cc3ccccc3)N[C@]3(C(=O)N(Cc4ccccc4)c4ccccc43)[C@H]2C(=O)N1c1ccccc1 (racemic) [Compound 12, (±)-(3R,3′R,3a′R,6a′S)-1,3′-Dibenzyl-5′-phenyl-2′,3′,3a′,6a′-tetrahydro-4′H-spiro[indoline-3,1′-pyrrolo[3,4-c]pyrrole]-2,4′,6′(5′H)-trione] | > 100 µM | 
Cc1c(Cl)ccc2c1NC(=O)[C@]21N[C@H](Cc2ccccc2)[C@@H]2C(=O)N(c3ccccc3)C(=O)[C@@H]21 (racemic) [Compound 13, (±)-(3R,3′R,3a′R,6a′S)-3′-Benzyl-6-chloro-7-methyl-5′-phenyl-2′,3′,3a′, 6a′-tetrahydro-4′H-spiro[indoline-3,1′-pyrrolo[3,4-c]pyrrole]-2,4′,6′ (5′H)-trione] | 0.001 ± 0.0005 µM | 
Cc1c(Cl)ccc2c1NC(=O)[C@@]21[C@H]2C(=O)N(c3ccccc3)C(=O)[C@H]2[C@H]2CN(C(=O)OC(C)(C)C)CCN21 (racemic) [Compound 14, (±)-tert-Butyl (3R,3a′R,3b′S,9a′S)-6-chloro-7-methyl-1′,2,3′-trioxo-2′-phenyl-2′,3′,3a′,3b′,4′,6′,7′,9a′-octahydrospiro[indoline-3,9′-pyrrolo[3′, 4′:3,4]pyrrolo[1,2-a]pyrazine]-5′(1′H)-carboxylate] | 0.0056 ± 0.003 µM | 
Cc1c(Cl)ccc2c1NC(=O)[C@@]21[C@H]2C(=O)N(c3ccc(F)cc3)C(=O)[C@H]2[C@H]2CN(C(=O)OC(C)(C)C)CCN21 (racemic) [Compound 15, (±)-tert-Butyl (3R,3a′R,3b′S,9a′S)-6-chloro-2′-(4-fluorophenyl)-7-methyl-1′,2,3′-trioxo-2′,3′,3a′,3b′,4′,6′,7′,9a′-octahydrospiro[indoline-3,9′-pyrrolo[3′,4′:3,4]pyrrolo[1,2-a]pyrazine]-5′(1′H)-carboxylate] | 0.037 ± 0.001 µM | 
Cc1c(Cl)ccc2c1NC(=O)[C@@]21[C@H]2C(=O)N(c3cc(C(F)(F)F)cc(C(F)(F)F)c3)C(=O)[C@H]2[C@H]2CN(C(=O)OC(C)(C)C)CCN21 (racemic) [Compound 16, (±)-tert-Butyl (3R,3a′R,3b′S,9a′S)-2′-(3,5-bis(trifluoromethyl)phenyl)-6-chloro-7-methyl-1′,2,3′-trioxo-2′,3′,3a′,3b′,4′,6′,7′,9a′-octahydrospiro [indoline-3,9′-pyrrolo[3′,4′:3,4]pyrrolo[1,2-a]pyrazine]-5′(1′H)-carboxy late] | 0.0237 ± 0.01 µM | 
Cc1c(Cl)ccc2c1N(Cc1ccccc1)C(=O)[C@@]21[C@H]2C(=O)N(c3ccccc3)C(=O)[C@H]2[C@H]2CN(C(=O)OC(C)(C)C)CCN21 (racemic) [Compound 17, (±)-tert-butyl (3R,3a′R,3b′S,9a′S)-1-benzyl-6-chloro-7-methyl-1′,2,3′-trioxo-2′-phenyl-2′,3′,3a′,3b′,4′,6′,7′,9a′-octahydrospiro [indoline-3,9′-pyrrolo[3′,4′:3,4]pyrrolo[1,2-a]pyrazine]-5′(1′H)-carboxy late] | > 100 µM | 
Cc1cccc2c1NC(=O)[C@@]21[C@H]2C(=O)N(c3ccccc3)C(=O)[C@H]2[C@H]2CN(C(=O)OC(C)(C)C)CCN21 (racemic) [Compound 22, (±)-tert-Butyl (3R,3a′R,3b′S,9a′S)-7-methyl-1′,2,3′-trioxo-2′-phenyl-2′, 3′,3a′,3b′,4′,6′,7′,9a′-octahydrospiro[indoline-3,9′-pyrrolo[3′,4′:3,4]pyrrolo[1,2-a]pyrazine]-5′(1′H)-carboxylate] | 0.213 ± 0.08 µM | 
Cc1ccc2c(c1C)NC(=O)[C@@]21[C@H]2C(=O)N(c3ccccc3)C(=O)[C@H]2[C@H]2CN(C(=O)OC(C)(C)C)CCN21 (racemic) [Compound 23, (±)-tert-Butyl (3R,3a′R,3b′S,9a′S)-6,7-dimethyl-1′,2,3′-trioxo-2′-phenyl-2′,3′,3a′,3b′,4′,6′,7′,9a′-octahydrospiro[indoline-3,9′-pyrrolo[3′,4′:3,4]pyrrolo[1,2-a]pyrazine]-5′(1′H)-carboxylate] | 0.0057 ± 0.006 µM | 
Cc1c(Cl)ccc2c1NC(=O)[C@@]21[C@H]2C(=O)N(c3ccccc3)C(=O)[C@H]2[C@H]2CNCCN21 (racemic) [Compound 26, (±)-(3R,3a′R,3b′S,9a′S)-6-chloro-7-methyl-2′-phenyl-3a′,4′,5′,6′,7′,9a′-hexahydrospiro[indoline-3,9′-pyrrolo[3′,4′:3,4]pyrolo[1,2-a]pyrazine]-1′,2,3′(2′H,3b′H)-trione] | ~10 µM | 
COC(=O)CCCCCCCCC(=O)N1CCN2[C@H](C1)[C@@H]1C(=O)N(c3ccccc3)C(=O)[C@@H]1[C@@]21C(=O)Nc2c1ccc(Cl)c2C (racemic) [Compound 27, (±)-methyl 10-((3R,3a′R,3b′S,9a′S)-6-chloro-7-methyl-1′,2,3′-trioxo-2′-phenyl-2′,3′,3a′,3b′,4′,6′,7′,9a′-octahydrospiro [indoline-3,9′-pyrrolo[3′,4′:3,4]pyrrolo[1,2-a]pyrazin]-5′(1′H)-yl)-10-oxodecanoate] | 0.0379 ± 0.009 µM | 
CO[C@H](C(=O)N1CCN2[C@H](C1)[C@@H]1C(=O)N(c3ccccc3)C(=O)[C@@H]1[C@@]21C(=O)Nc2c1ccc(Cl)c2C)c1ccccc1 (racemic) [Compound 28, (±)-(3R,3a′R,3b′S,9a′S)-6-chloro-5′-((S)-2-methoxy-2-phenylacetyl)-7-methyl-2′-phenyl-3a′,4′,5′,6′,7′,9a′-hexahydrospiro [indoline-3,9′-pyrrolo[3′,4′:3,4]pyrrolo[1,2-a]pyrazine]-1′,2,3′(2′H, 3b′H)-trione] | 0.035 ± 0.007 µM | 
Cc1c(Cl)ccc2c1NC(=O)[C@@]21[C@H]2C(=O)N(c3ccccc3)C(=O)[C@H]2[C@H]2CN(C(=O)CCc3ccccc3)CCN21 (racemic) [Compound 29, (±)-(3R,3a′R,3b′S,9a′S)-6-chloro-7-methyl-2′-phenyl-5′-(3-phenylpropanoyl)-3a′,4′,5′,6′,7′,9a′-hexahydrospiro[indoline-3,9′-pyrrolo[3′,4′:3,4]pyrrolo[1,2-a]pyrazine]-1′,2,3′(2′H,3b′H)-trione] | 0.0181 ± 0.004 µM | 
Cc1c(Cl)ccc2c1NC(=O)[C@]21N[C@@H](Cc2ccccc2)[C@H]2C(=O)N(c3ccc(F)cc3)C(=O)[C@H]21 [CID 6584729, (1S,3R,3aR,6aS)-1-benzyl-6′-chloro-5-(4-fluorophenyl)-7′-methylspiro[1,2,3a,6a-tetrahydropyrrolo[3,4-c]pyrrole-3,3′-1H-indole]-2′,4,6-trione] |  | EC50 ([2]; enhancing the effect of fluconazole against CaCi-8, ref [68]): 0.12 µM
Cc1c(Cl)ccc2c1NC(=O)[C@]21[C@H]2C(=O)N(c3ccccc3)C(=O)[C@H]2[C@@H]2C[C@@H](OC(=O)c3ccccc3)CN21 [Compound 25a, (+)-(3S,3a′S,7′R,8a′S,8b′R)-6-chloro-7-methyl-1′,2,3′-tri oxo-2′-phenyl-2′,3′,3a′,6′,7′,8′,8a′,8b′-octahydro-1′H-spiro[indoline-3,4′-pyrrolo[3,4-a]pyrrolizin]-7′-yl benzoate] |  | activity under the conditions of the assay [1]: almost no activity
Cc1c(Cl)ccc2c1NC(=O)[C@@]21[C@@H]2C(=O)N(c3ccccc3)C(=O)[C@@H]2[C@H]2C[C@@H](OC(=O)c3ccccc3)CN21 [Compound 25b, (−)-(3R,3a′R,7′R, 8a′R,8b′S)-6-chloro-7-methyl-1′,2,3′-trioxo-2′-phenyl-2′,3′,3a′,6′,7′,8′, 8a′,8b′-octahydro-1′H-spiro[indoline-3,4′-pyrrolo[3,4-a]pyrrolizin]-7′-yl benzoate] |  | activity under the conditions of the assay [1]: almost no activity
O=C(c1ccc(Cl)cc1)N1CCN(c2ccnc3cc(Cl)ccc23)CC1 [ML189] |  | active concentration [2]: ≥ 0.7 µM
COC(=O)Cn1nc(-c2cccc(OC)c2)c2ccccc21 [ML212] |  | active concentration [2]: ≥ 0.7 µM
O=C(Cn1c2ccccc2c2nc3n(c(=O)c21)CCS3)N1CCCC1 [ML229] |  | active concentration [2]: ≥ 0.7 µM
(±)-tert-Butyl (3R,3a′R,3b′S,9a′S)-2′-benzyl-1′,2,3′-trioxo-2′,3′,3a′,3b′, 4′,6′,7′,9a′-octahydrospiro[indoline-3,9′-pyrrolo[3′,4′:3,4]pyrrolo[1,2-a]pyrazine]-5′(1′H)-carboxylate [Compound 19] | > 100 µM | 

— PMC4682886 (ChemMedChem, 2015)
